# Experimental data as given in PubChem BioAssay AID602134 (Broad Institute, 2011).
# The source made the active and inactive calls.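 Rule for the calls: active = falling transferrin uptake with a fitted half-maximal potency at or below twice the top valid tested dose; inconclusive = flat fit with a 30 to 70% drop, or poor fit; inactive = the rest.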
# Assay: transferrin receptor uptake blockade – imaging, Alexa594-transferrin, dry powder, selectivity assay for SR-BI HDL uptake inhibitor project, dose response (AID 602134)
# Method in brief: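 Material – mSR-BI cells · Buffer or medium – serum-free DMEM, 1% BSA · Reagent – Alexa-594 transferrin, 30 µg/mL · Schedule – transferrin uptake 30 min at 37 °C, stopped on ice · Detection – fluorescence imaging, Alexa-594 and DAPI · Read-out basis – normalized percent of cells with above-threshold perinuclear transferrin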
smiles,measurement,value
CC1CCC/C=C/C2CC(O)CC2C(O)/C=C\C(=O)O1 (stereo unspecified),outcome,inactive
